Calls of active or inactive are those of the source. The calls are words filed in the database; no cut-off is given here.
Experiments:
Homo sapiens = species: Homo sapiens; test: Inhibition of NF-kappaB (unknown origin) assessed as decrease in NF-kappaB/DNA interaction at 12.5 uM using 32P-labeled target NF-kappaB double-stranded oligonucleotide after 30 mins by EMSA
Salmonella typhimurium [1] = test: Genotoxicity in Salmonella typhimurium TA98 assessed as revertant colonies at 1 uL/plate in absence of Sprague-Dawley rat S9 metabolic activation after 72 hrs by Ames test (reference value: 1); assay type: toxicity, organism-based; conditions: salmonella enterica subsp. enterica serovar typhimurium
Salmonella typhimurium [2] = test: Genotoxicity in Salmonella typhimurium TA98 assessed as revertant colonies at 50 uL/plate in absence of Sprague-Dawley rat S9 metabolic activation after 72 hrs by Ames test (reference value: 1); assay type: toxicity, organism-based; conditions: salmonella enterica subsp. enterica serovar typhimurium
Salmonella typhimurium [3] = test: Genotoxicity in Salmonella typhimurium TA98 assessed as revertant colonies at 100 uL/plate in absence of Sprague-Dawley rat S9 metabolic activation after 72 hrs by Ames test (reference value: 1); assay type: toxicity, organism-based; conditions: salmonella enterica subsp. enterica serovar typhimurium
Salmonella typhimurium [4] = test: Genotoxicity in Salmonella typhimurium TA98 assessed as revertant colonies at 5 uL/plate in presence of Sprague-Dawley rat S9 metabolic activation after 72 hrs by Ames test (reference value: 1); assay type: toxicity, organism-based; conditions: salmonella enterica subsp. enterica serovar typhimurium
Salmonella typhimurium [5] = test: Genotoxicity in Salmonella typhimurium TA98 assessed as revertant colonies at 10 uL/plate in presence of Sprague-Dawley rat S9 metabolic activation after 72 hrs by Ames test (reference value: 1); assay type: toxicity, organism-based; conditions: salmonella enterica subsp. enterica serovar typhimurium
Salmonella typhimurium [6] = test: Genotoxicity in Salmonella typhimurium TA98 assessed as revertant colonies at 50 uL/plate in presence of Sprague-Dawley rat S9 metabolic activation after 72 hrs by Ames test (reference value: 1); assay type: toxicity, organism-based; conditions: salmonella enterica subsp. enterica serovar typhimurium
Salmonella typhimurium [7] = test: Genotoxicity in Salmonella typhimurium TA100 assessed as revertant colonies at 50 uL/plate in absence of Sprague-Dawley rat S9 metabolic activation after 72 hrs by Ames test (reference value: 1); assay type: toxicity, organism-based; conditions: salmonella enterica subsp. enterica serovar typhimurium
Salmonella typhimurium [8] = test: Genotoxicity in Salmonella typhimurium TA100 assessed as revertant colonies at 1 uL/plate in presence of Sprague-Dawley rat S9 metabolic activation after 72 hrs by Ames test (reference value: 1); assay type: toxicity, organism-based; conditions: salmonella enterica subsp. enterica serovar typhimurium
Salmonella typhimurium [9] = test: Genotoxicity in Salmonella typhimurium TA100 assessed as revertant colonies at 50 uL/plate in presence of Sprague-Dawley rat S9 metabolic activation after 72 hrs by Ames test (reference value: 1); assay type: toxicity, organism-based; conditions: salmonella enterica subsp. enterica serovar typhimurium
Salmonella typhimurium [10] = test: Genotoxicity in Salmonella typhimurium TA100 assessed as revertant colonies at 100 uL/plate in presence of Sprague-Dawley rat S9 metabolic activation after 72 hrs by Ames test (reference value: 1); assay type: toxicity, organism-based; conditions: salmonella enterica subsp. enterica serovar typhimurium
Salmonella typhimurium [11] = test: Genotoxicity in Salmonella typhimurium TA97A assessed as revertant colonies at 1 uL/plate in absence of Sprague-Dawley rat S9 metabolic activation after 72 hrs by Ames test (reference value: 1); assay type: toxicity, organism-based; conditions: salmonella enterica subsp. enterica serovar typhimurium
Salmonella typhimurium [12] = test: Genotoxicity in Salmonella typhimurium TA97A assessed as revertant colonies at 5 uL/plate in absence of Sprague-Dawley rat S9 metabolic activation after 72 hrs by Ames test (reference value: 1); assay type: toxicity, organism-based; conditions: salmonella enterica subsp. enterica serovar typhimurium
Salmonella typhimurium [13] = test: Genotoxicity in Salmonella typhimurium TA97A assessed as revertant colonies at 50 uL/plate in absence of Sprague-Dawley rat S9 metabolic activation after 72 hrs by Ames test (reference value: 1); assay type: toxicity, organism-based; conditions: salmonella enterica subsp. enterica serovar typhimurium
Salmonella typhimurium [14] = test: Genotoxicity in Salmonella typhimurium TA97A assessed as revertant colonies at 5 uL/plate in presence of Sprague-Dawley rat S9 metabolic activation after 72 hrs by Ames test (reference value: 1); assay type: toxicity, organism-based; conditions: salmonella enterica subsp. enterica serovar typhimurium
Salmonella typhimurium [15] = test: Genotoxicity in Salmonella typhimurium TA97A assessed as revertant colonies at 10 uL/plate in presence of Sprague-Dawley rat S9 metabolic activation after 72 hrs by Ames test (reference value: 1); assay type: toxicity, organism-based; conditions: salmonella enterica subsp. enterica serovar typhimurium
Salmonella typhimurium [16] = test: Genotoxicity in Salmonella typhimurium TA97A assessed as revertant colonies at 50 uL/plate in presence of Sprague-Dawley rat S9 metabolic activation after 72 hrs by Ames test (reference value: 1); assay type: toxicity, organism-based; conditions: salmonella enterica subsp. enterica serovar typhimurium
Salmonella typhimurium [17] = test: Genotoxicity in Salmonella typhimurium TA1535 assessed as revertant colonies at 1 uL/plate in absence of Sprague-Dawley rat S9 metabolic activation after 72 hrs by Ames test (reference value: 1); assay type: toxicity, organism-based; conditions: salmonella enterica subsp. enterica serovar typhimurium
Salmonella typhimurium [18] = test: Genotoxicity in Salmonella typhimurium TA1535 assessed as revertant colonies at 50 uL/plate in absence of Sprague-Dawley rat S9 metabolic activation after 72 hrs by Ames test (reference value: 1); assay type: toxicity, organism-based; conditions: salmonella enterica subsp. enterica serovar typhimurium
Salmonella typhimurium [19] = test: Genotoxicity in Salmonella typhimurium TA1535 assessed as revertant colonies at 100 uL/plate in absence of Sprague-Dawley rat S9 metabolic activation after 72 hrs by Ames test (reference value: 1); assay type: toxicity, organism-based; conditions: salmonella enterica subsp. enterica serovar typhimurium
Salmonella typhimurium [20] = test: Genotoxicity in Salmonella typhimurium TA1535 assessed as revertant colonies at 100 uL/plate in presence of Sprague-Dawley rat S9 metabolic activation after 72 hrs by Ames test (reference value: 1); assay type: toxicity, organism-based; conditions: salmonella enterica subsp. enterica serovar typhimurium
IB3-1 [21] = test: Inhibition of TNF-alpha induced IL-10 production in human IB3-1 cells at 1 uM preincubated for 5 hrs followed by TNF-alpha stimulation and measured after 24 hrs relative to control; assay type: functional
Outline: (§1)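 IB3-1 cells (CF patient, ΔF508/W1282X, adeno12/SV40-immortalized) grown in LHC-8 with 5% FBS, no gentamycin, 37°C/5% CO₂; 60% confluent monolayers seeded, compound added after 24 h, 5 h before 80 ng/ml TNF-α, then 24 h further incubation. Cytokines in supernatants measured by Bioplex 27-plex Luminex bead assay: beads, detection antibody, streptavidin–phycoerythrin, 30/30/10 min at room temperature.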

IB3-1 [22] = test: Inhibition of TNF-alpha induced IL-17 production in human IB3-1 cells at 1 uM preincubated for 5 hrs followed by TNF-alpha stimulation and measured after 24 hrs relative to control; assay type: functional; outline: as §1
IB3-1 [23] = test: Inhibition of TNF-alpha induced IFN-gamma production in human IB3-1 cells at 1 uM preincubated for 5 hrs followed by TNF-alpha stimulation and measured after 24 hrs relative to control; assay type: functional; outline: as §1
Salmon testes DNA [24] = test: Induction of damage in salmon testes DNA at 100 uM in absence of 2.5 to 7.5 J/cm2 UVA irradiation by ethidium bromide dye-based agarose gel electrophoresis analysis; assay type: nucleic-acid assay; conditions: salmonidae
Salmon testes DNA [25] = test: Binding affinity to salmon testes DNA assessed as DNA intercalation by linear flow dichroism analysis; conditions: Salmonidae

CCc1cc2c(C(C)C)cc(=O)oc2c2c(C)coc12
inhibition (Homo sapiens): Active | T/C (Salmonella typhimurium [1]): 1.1 | T/C (Salmonella typhimurium [2]): 1.2 | T/C (Salmonella typhimurium [3]): 1.2 | T/C (Salmonella typhimurium [4]): 0.6 | T/C (Salmonella typhimurium [5]): 0.7 | T/C (Salmonella typhimurium [6]): 0.7 | T/C (Salmonella typhimurium [7]): 0.9 | T/C (Salmonella typhimurium [8]): 1.1 | T/C (Salmonella typhimurium [9]): 1.2 | T/C (Salmonella typhimurium [10]): 1.5 | T/C (Salmonella typhimurium [11]): 1.1 | T/C (Salmonella typhimurium [12]): 0.9 | T/C (Salmonella typhimurium [13]): 1.1 | T/C (Salmonella typhimurium [14]): 1.1 | T/C (Salmonella typhimurium [15]): 1.2 | T/C (Salmonella typhimurium [16]): 1.2 | T/C (Salmonella typhimurium [17]): 1.1 | T/C (Salmonella typhimurium [18]): 1 | T/C (Salmonella typhimurium [19]): 0.9 | T/C (Salmonella typhimurium [20]): 0.8 | inhibition at 1 µM (IB3-1 [21]): > 20% | inhibition at 1 µM (IB3-1 [22]): > 20% | inhibition at 1 µM (IB3-1 [23]): > 20% | Activity (Salmon testes DNA [24]): Not Active | Activity (Salmon testes DNA [25]): inactive

Source: ChEMBL document CHEMBL4152196, “Design, synthesis and biological evaluation of novel trimethylangelicin analogues targeting nuclear factor kB (NF-kB)” (Eur J Med Chem, 2018)
